Measurements as given in ChEMBL document CHEMBL1128333, “Derivatives of cis-2-amino-8-hydroxy-1-methyltetralin: mixed 5-HT1A-receptor agonists and dopamine D2-receptor antagonists” (J Med Chem, 1995).

Legend:
Rattus norvegicus [1] = experiment: Change in body temperature in rats after subcutaneous administration; format: functional
How it was run: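 Rectal temperature was taken with an electrical thermometer, probe inserted 3.5 cm, before and 30 min after sc injection in 0.9% NaCl. Values are the change from the preinjection reading, analysed by Tukey HSD versus saline-treated rats. Male Sprague–Dawley rats, 260–310 g.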

Rattus norvegicus [2] = species: Rattus norvegicus; experiment: 5-HIAA (5-Hydroxyindoleacetic acid) content of rat hippocampus reflecting 5-HT metabolism and turnover; format: functional; parameters: concentration or dose not given beside the values
How it was run: (§1)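 Male Sprague–Dawley rats (260–310 g) received compound sc in 0.9% NaCl; saline controls. Rats were decapitated 35–45 min post-injection, and hippocampus and striatum were dissected and frozen. Tissue was homogenized in 0.1 M perchloric acid with α-methyl-5-hydroxytryptophan as internal standard, centrifuged and filtered, then analysed by HPLC-EC at 0.85 V (mobile phase pH 2.69, 35 °C). Values are percent of control, mean ± SEM.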

Rattus norvegicus [3] = species: Rattus norvegicus; experiment: HVA (Homovanillic acid)content of rat striatum reflecting DA metabolism and turnover; format: functional; parameters: concentration or dose not given beside the values
Rattus norvegicus [4] = experiment: Forepaw treading (FPT) behavior was studied in rats after subcutaneous administration of 32 uM/Kg of compound; 0/5; format: functional
Rattus norvegicus [5] = experiment: Cage leaving response was studied in rats after subcutaneous administration of 32 uM/Kg of compound; 4/5; format: functional
Rattus norvegicus [6] = species: Rattus norvegicus; experiment: Ratio of serotonin turnover (5HIAA to 5-HT) in rat brain hippocampus compared to control; format: functional; how it was run: as §1
Rattus norvegicus [7] = species: Rattus norvegicus; experiment: DA (dopamine) content of rat striatum reflecting DA metabolism and turnover; format: functional; how it was run: as §1
Rattus norvegicus [8] = species: Rattus norvegicus; experiment: DOPAC (3,4-dihydroxyphenylacetic acid) content of rat striatum reflecting DA metabolism and turnover; format: functional; parameters: concentration or dose not given beside the values; how it was run: as §1
[9] = target: T1, 5-hydroxytryptamine receptor 1A (Rattus norvegicus, UniProt P19327); experiment: Binding affinity for 5-hydroxytryptamine 1A receptor in rat brain tissue using [3H]8-OH-DPAT as radioligand; format: tissue-based
T1 sequence (P19327 whole entry): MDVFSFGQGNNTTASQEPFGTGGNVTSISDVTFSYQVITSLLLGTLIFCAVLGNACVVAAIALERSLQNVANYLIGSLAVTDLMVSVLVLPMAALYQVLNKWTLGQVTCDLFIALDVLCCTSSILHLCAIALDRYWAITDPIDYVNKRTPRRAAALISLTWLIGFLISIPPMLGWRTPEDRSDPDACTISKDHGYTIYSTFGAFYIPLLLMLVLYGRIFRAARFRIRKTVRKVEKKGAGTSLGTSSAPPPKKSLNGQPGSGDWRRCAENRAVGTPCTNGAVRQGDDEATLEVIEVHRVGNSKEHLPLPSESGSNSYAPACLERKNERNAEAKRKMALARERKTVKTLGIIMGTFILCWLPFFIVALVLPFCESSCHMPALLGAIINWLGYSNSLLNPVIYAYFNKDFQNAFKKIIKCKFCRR
How it was run: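 Membranes from male Sprague–Dawley rat cortex plus hippocampus, homogenized in 50 mM Tris-HCl with 4.0 mM CaCl2 and 5.7 mM ascorbic acid, pH 7.5, and preincubated 10 min at 37 °C with 10 μM pargyline. Assay used 5 mg/mL tissue and 2 nM [3H]-8-OH-DPAT, 10 min at 37 °C. Nonspecific binding was defined with 10 μM 5-HT. Bound ligand was separated on GF/B filters and counted; data were fitted by nonlinear regression.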

Rattus norvegicus [10] = species: Rattus norvegicus; experiment: Ratio of turnover (DOPAC to DA) in rat brain striatum compared to control.; format: functional; how it was run: as §1
Rattus norvegicus [11] = species: Rattus norvegicus; experiment: 5-HT content of rat hippocampus reflecting 5-HT metabolism and turnover; format: functional; parameters: concentration or dose not given beside the values; how it was run: as §1
D(2) dopamine receptor = D(2) dopamine receptor (Homo sapiens, UniProt P14416); experiment: In vitro binding affinity towards human Dopamine receptor D2A was determined in mouse fibroblast LtK cells using [3H]raclopride; format: cell-based
How it was run: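 Membranes from Ltk− mouse fibroblasts stably expressing human D2A receptors, at 80–100 pM receptor. Buffer was 50 mM Tris-HCl, 120 mM NaCl, 5 mM KCl, 1.5 mM CaCl2, 4 mM MgCl2, 1 mM EDTA, pH 7.4. Incubation with [3H]raclopride was 60 min at 22 °C, in duplicate, with 1 μM (+)-butaclamol for nonspecific binding. Bound ligand was separated on GF/B filters; data were fitted by nonlinear regression.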

Rattus norvegicus [12] = experiment: Flat body posture behavior was studied in rats after subcutaneous administration of 32 uM/Kg of compound; 0/5; format: functional
Rattus norvegicus [13] = experiment: Cage leaving response was studied in rats after subcutaneous administration of 32 uM/Kg of compound; 3/4; format: functional
Rattus norvegicus [14] = experiment: Flat body posture behavior was studied in rats after subcutaneous administration of 32 uM/Kg of compound; 0/4; format: functional
How it was run: (§2)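 Test compounds were given at 32 μmol/kg and the reference 5-HT1A agonist at 1 μmol/kg. Flat body posture, forepaw treading and hind limb abduction were each scored as absent or present. Values are animals showing the behavior out of animals tested, analysed by Fisher's exact test. Male Sprague–Dawley rats, 260–310 g.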

Rattus norvegicus [15] = experiment: Forepaw treading (FPT) behavior was studied in rats after subcutaneous administration of 32 uM/Kg of compound; 0/4; format: functional; how it was run: as §2
Rattus norvegicus [16] = experiment: Cage leaving response was studied in rats after subcutaneous administration of 32 uM/Kg of compound; 2/4; format: functional
Rattus norvegicus [17] = experiment: Cage leaving response was studied in rats after subcutaneous administration of 32 uM/Kg of compound; 3/5; format: functional
Rattus norvegicus [18] = experiment: Cage leaving response was studied in rats after subcutaneous administration of 32 uM/Kg of compound; 0/5; format: functional
Rattus norvegicus [19] = experiment: Forepaw treading (FPT) behavior was studied in rats after subcutaneous administration of 32 uM/Kg of compound; 5/5; format: functional
Rattus norvegicus [20] = experiment: Flat body posture behavior was studied in rats after subcutaneous administration of 32 uM/Kg of compound; 5/5; format: functional

Chain of D(2) dopamine receptor (P14416 whole entry): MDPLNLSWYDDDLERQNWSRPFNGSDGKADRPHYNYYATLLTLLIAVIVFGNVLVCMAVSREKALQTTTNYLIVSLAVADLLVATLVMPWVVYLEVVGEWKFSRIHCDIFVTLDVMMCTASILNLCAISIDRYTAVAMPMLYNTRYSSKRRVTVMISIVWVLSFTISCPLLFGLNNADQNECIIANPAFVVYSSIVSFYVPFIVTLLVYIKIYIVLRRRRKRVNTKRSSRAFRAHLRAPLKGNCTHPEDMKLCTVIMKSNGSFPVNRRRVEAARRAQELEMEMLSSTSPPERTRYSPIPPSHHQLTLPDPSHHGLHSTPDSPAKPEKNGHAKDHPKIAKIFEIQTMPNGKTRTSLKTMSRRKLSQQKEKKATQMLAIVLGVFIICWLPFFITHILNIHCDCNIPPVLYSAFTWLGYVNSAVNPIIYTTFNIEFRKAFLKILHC

SMILES	Change of body temperature (Rattus norvegicus [1]) [°C]	Control (Rattus norvegicus [2]) [%]	Control (Rattus norvegicus [3]) [%]	FPT (Rattus norvegicus [4])	Cage leaving (Rattus norvegicus [5])	Ratio (Rattus norvegicus [6])	Control (Rattus norvegicus [7]) [%]	Control (Rattus norvegicus [8]) [%]	Ki [9] [nM]	Ratio (Rattus norvegicus [10])	Control (Rattus norvegicus [11]) [%]	FBP (Rattus norvegicus [12])	FBP (Rattus norvegicus [14])	FPT (Rattus norvegicus [15])	also measured
CCCN(CCC)[C@@H]1CCc2cccc(OS(=O)(=O)C(F)(F)F)c2[C@@H]1C	0	87	102	0	4	82	108	105	6.7	97	105	0	–	–	Ki (D(2) dopamine receptor): 124 nM
CCCN(CCC)[C@H]1CCc2cccc(C(=O)NC(C)C)c2[C@H]1C	0	97	76	0	4	92	82	59	> 1000	74	104	0	–	–	–
CCCN(CCC)[C@@H]1CCc2cccc(-c3ccco3)c2[C@@H]1C	0.1	111	107	–	–	101	91	116	> 1000	128	110	–	0	0	Cage leaving (Rattus norvegicus [13]): 3
CCCN(C(C)C)[C@@H]1CCc2cccc(OC)c2[C@@H]1C	0.1	104	105	–	–	116	99	102	116	102	86	–	0	0	Cage leaving (Rattus norvegicus [16]): 2
CCCN(CCC)[C@H]1CCc2cccc(C(C)=O)c2[C@H]1C	0.1	93	93	–	–	93	95	130	138	110	99	–	0	0	Cage leaving (Rattus norvegicus [13]): 3
CCCN(CCC)[C@H]1CCc2cccc(-c3ccco3)c2[C@H]1C	0.1	121	109	–	–	107	103	102	44	98	108	–	0	0	Cage leaving (Rattus norvegicus [13]): 3
CCCN(CCC)[C@H]1CCc2cccc(OS(=O)(=O)C(F)(F)F)c2[C@H]1C	0.1	91	99	0	–	80	107	107	236	99	97	0	–	–	Cage leaving (Rattus norvegicus [17]): 3
CCCN(C(C)C)[C@H]1CCc2cccc(OC)c2[C@H]1C	0	110	90	–	–	124	103	96	1420	94	87	–	0	0	Cage leaving (Rattus norvegicus [16]): 2
CCCN(C(C)C)[C@H]1CCc2cccc(O)c2[C@H]1C	-0.1	79	100	0	4	80	110	86	–	77	97	0	–	–	–
CCCN(CCC)[C@H]1CCc2cccc(O)c2[C@H]1C	-0.3	104	96	–	–	95	107	118	–	112	109	–	0	0	Cage leaving (Rattus norvegicus [16]): 2
CCCN(C(C)C)[C@@H]1CCc2cccc(O)c2[C@@H]1C	-0.3	93	225	0	4	97	74	116	81	155	96	0	–	–	Ki (D(2) dopamine receptor): 614 nM
CCCN(CCC)[C@H]1CCc2ccccc2[C@H]1C	0.1	112	111	0	–	104	113	92	> 1000	81	107	0	–	–	Cage leaving (Rattus norvegicus [17]): 3
CCCN(CCC)[C@@H]1CCc2cccc(C(C)=O)c2[C@@H]1C	-1.7	96	203	–	–	97	95	192	0.56	200	99	–	–	–	Cage leaving (Rattus norvegicus [18]): 0; FPT (Rattus norvegicus [19]): 5; Ki (D(2) dopamine receptor): 40 nM; FBP (Rattus norvegicus [20]): 5
CCCN(CCC)[C@@H]1CCc2cccc(C(=O)NC(C)C)c2[C@@H]1C	-2.5	66	94	–	–	54	99	74	38	76	123	–	–	–	Cage leaving (Rattus norvegicus [18]): 0; FPT (Rattus norvegicus [19]): 5; FBP (Rattus norvegicus [20]): 5
CCCN(CCC)[C@@H]1CCc2cccc(C(=O)c3ccccc3)c2[C@@H]1C	0.1	92	111	0	4	89	105	117	2.6	110	101	0	–	–	–
CCCN(CCC)[C@H]1CCc2cccc(C(=O)c3ccccc3)c2[C@H]1C	0	114	97	0	4	123	102	112	–	109	93	0	–	–	–
CCCN(CCC)[C@@H]1CCc2cccc(C(=O)OC)c2[C@@H]1C	-2.7	78	194	–	–	64	112	167	–	152	122	–	–	–	Cage leaving (Rattus norvegicus [18]): 0; FPT (Rattus norvegicus [19]): 5; Ki (D(2) dopamine receptor): 58.8 nM; FBP (Rattus norvegicus [20]): 5
